This test addresses T1, Tumor necrosis factor ligand superfamily member 11 (Mus musculus, UniProt O35235).
T1 sequence (O35235 whole entry): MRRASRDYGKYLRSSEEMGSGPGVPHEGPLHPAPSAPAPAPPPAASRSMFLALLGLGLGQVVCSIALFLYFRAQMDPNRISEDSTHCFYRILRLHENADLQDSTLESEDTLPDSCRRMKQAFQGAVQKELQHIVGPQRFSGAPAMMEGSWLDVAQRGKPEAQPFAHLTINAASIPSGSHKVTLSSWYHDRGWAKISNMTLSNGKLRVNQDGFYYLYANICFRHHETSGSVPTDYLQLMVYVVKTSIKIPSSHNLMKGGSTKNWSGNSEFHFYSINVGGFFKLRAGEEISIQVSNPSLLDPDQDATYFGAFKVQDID
The experiment in a line: Inhibition of recombinant mouse RANKL-induced TRAP activity in mouse RAW264.7 cells using 4-nitrophenyl phosphate as TRAP substrate preincubated for 4 days followed by substrate addition measured after 15 mins by ELISA reader analysis. The essentials: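 RAW264.7 cells (2 × 10⁴ per well) were cultured 4 days in α-MEM with 10% FBS, 2 mM L-glutamine and murine RANKL 100 ng/mL, with or without compound. Cells were lysed in 0.1% Triton X-100/50 mM Tris-HCl pH 7.2 on ice. They were incubated with 2 mg/mL 4-nitrophenyl phosphate in 0.09 M citrate for 15 min at 37 °C, stopped with 0.1 N NaOH, and read at 405 nm. Protein was measured by BCA.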

Each structure is given as a SMILES string.

Regarding `O=c1oc2ccc(-c3ccc(F)cc3F)cc2c(=O)n1-c1cc(F)ccc1F`, the IC50 (usually the concentration needed to halve the response being measured) stood at 4.31 µM.

`O=c1oc2ccc(-c3ccc(F)cc3F)cc2c(=O)n1-c1cccc(C(F)(F)F)c1`: the IC50 came out at 4.29 µM.

Consider `O=c1oc2ccccc2c(=O)n1-c1ccc(Cl)cc1F`, for which the IC50 was 10.6 µM.

Take `C#Cc1cccc(-n2c(=O)oc3ccc(-c4ccc(F)cc4F)cc3c2=O)c1`: the IC50 came to 3.7 µM.
